Experiments:
AKR1C3 = molecular target: T1, AKR1C3 (Homo sapiens, UniProt P42330); assay: AKR1C3 biochemical assay; conditions: in vitro
T1 sequence (P42330 1-323): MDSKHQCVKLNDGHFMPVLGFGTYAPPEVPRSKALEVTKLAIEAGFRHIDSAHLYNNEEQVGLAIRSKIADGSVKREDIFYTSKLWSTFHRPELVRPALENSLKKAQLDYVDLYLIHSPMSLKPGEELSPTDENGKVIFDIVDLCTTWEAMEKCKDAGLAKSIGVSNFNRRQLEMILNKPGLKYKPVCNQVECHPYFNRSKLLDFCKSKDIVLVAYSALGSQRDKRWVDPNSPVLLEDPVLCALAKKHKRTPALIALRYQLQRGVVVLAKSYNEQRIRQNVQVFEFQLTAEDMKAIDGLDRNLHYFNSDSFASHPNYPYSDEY

BSEP (vesicle assay) = BSEP (vesicle assay) (Homo sapiens, UniProt O95342); assay: Transporter inhibition, vesicle assay; assay type: in vitro ADME; conditions: read-out: Inhibition characteristics in vitro IC50
Chain of BSEP (vesicle assay) (O95342 whole entry): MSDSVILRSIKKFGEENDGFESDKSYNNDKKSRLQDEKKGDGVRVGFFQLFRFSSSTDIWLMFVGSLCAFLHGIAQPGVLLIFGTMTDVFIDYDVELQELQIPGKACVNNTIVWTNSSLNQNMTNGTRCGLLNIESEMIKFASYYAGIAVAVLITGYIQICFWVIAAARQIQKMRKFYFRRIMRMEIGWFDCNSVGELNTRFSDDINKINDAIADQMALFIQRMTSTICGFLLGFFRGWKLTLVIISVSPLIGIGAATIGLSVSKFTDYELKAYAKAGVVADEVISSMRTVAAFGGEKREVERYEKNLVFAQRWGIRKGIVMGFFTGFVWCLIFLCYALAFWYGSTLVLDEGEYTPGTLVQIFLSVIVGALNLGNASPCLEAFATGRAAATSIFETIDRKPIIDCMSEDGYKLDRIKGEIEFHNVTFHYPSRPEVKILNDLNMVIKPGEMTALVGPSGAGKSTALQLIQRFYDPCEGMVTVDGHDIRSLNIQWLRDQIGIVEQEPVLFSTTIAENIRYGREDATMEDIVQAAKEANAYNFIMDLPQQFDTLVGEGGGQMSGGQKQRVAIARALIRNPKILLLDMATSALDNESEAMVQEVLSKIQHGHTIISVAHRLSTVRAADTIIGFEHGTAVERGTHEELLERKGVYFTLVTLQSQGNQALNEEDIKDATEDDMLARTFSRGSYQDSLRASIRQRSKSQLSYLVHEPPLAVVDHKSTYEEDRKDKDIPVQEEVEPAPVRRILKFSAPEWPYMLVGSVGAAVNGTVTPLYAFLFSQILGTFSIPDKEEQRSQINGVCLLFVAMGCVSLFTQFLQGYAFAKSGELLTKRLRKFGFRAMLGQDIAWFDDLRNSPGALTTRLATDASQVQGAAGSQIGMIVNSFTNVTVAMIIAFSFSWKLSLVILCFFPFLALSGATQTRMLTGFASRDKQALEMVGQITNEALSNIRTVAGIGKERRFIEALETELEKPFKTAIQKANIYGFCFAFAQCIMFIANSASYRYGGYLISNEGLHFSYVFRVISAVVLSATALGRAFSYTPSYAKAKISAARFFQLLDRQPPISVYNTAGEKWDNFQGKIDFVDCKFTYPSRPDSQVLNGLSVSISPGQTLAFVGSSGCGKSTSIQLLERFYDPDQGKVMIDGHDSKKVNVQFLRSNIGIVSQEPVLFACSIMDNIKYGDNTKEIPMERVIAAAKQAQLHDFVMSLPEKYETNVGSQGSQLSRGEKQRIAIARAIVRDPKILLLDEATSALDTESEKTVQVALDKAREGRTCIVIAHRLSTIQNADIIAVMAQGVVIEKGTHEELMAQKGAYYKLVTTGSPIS

[1] = test system: adult premenopausal women with endometriosis-related pain symptoms; assay: AKRENDO1 phase IIa trial, liver laboratory parameters; assay type: in vivo, human
Method in brief: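 Over 12 weeks of oral dosing or placebo, ALT, AST, total bilirubin and INR were measured at all visits except visit 2. Baseline was the last value before treatment start (visit 3, otherwise screening). Suspected liver injury was worked up per FDA 2009 DILI guidance. Severity was graded by DILI Expert Working Group criteria and causality by RUCAM. Post-baseline ALT was classed by ULN multiples.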

[2] = 60 mg BID; cited from earlier work
recombinant human AKR1C2 = molecular target: T2, recombinant human AKR1C2 (Homo sapiens, UniProt P52895); assay: Related enzyme screen; assay type: biochemical; conditions: preclinical screen
T2 sequence (P52895 1-323): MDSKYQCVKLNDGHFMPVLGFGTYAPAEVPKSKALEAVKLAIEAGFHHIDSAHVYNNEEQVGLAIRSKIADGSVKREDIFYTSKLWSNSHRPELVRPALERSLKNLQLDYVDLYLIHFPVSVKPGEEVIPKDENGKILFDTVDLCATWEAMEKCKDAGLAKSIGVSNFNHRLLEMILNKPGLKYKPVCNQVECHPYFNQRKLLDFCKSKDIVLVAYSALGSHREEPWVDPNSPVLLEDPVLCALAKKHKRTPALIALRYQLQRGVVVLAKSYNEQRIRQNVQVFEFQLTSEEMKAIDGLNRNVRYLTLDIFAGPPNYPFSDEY

[3] = 3 mg OD n = 11, largest value per participant
[4] = 3 mg OD n = 11, treatment-emergent
[5] = 10 mg OD n = 31, largest value per participant
[6] = 10 mg OD n = 31, treatment-emergent
[7] = 30 mg BID n = 11, largest value per participant
[8] = 30 mg BID n = 11, treatment-emergent
[9] = 30 mg OD n = 10, largest value per participant
[10] = 30 mg OD n = 10, treatment-emergent
[11] = 60 mg BID n = 27, largest value per participant
[12] = 60 mg BID n = 27, treatment-emergent

Q: With `CN(CCC(=O)O)C(=O)c1ccc2c(c1)CC[C@@H]1[C@@H]2CC[C@]2(C)C(c3cncc(F)c3)=CC[C@@H]12` [BAY1128688] as the molecule, how does the IC50 (AKR1C3) read?
A: < 0.002 µM

Q: What about the IC50 (BSEP (vesicle assay)) of the same molecule?
A: 3.6 µM

Q: What about the “ALT > 2 × ULN and ≤3 × ULN” value [1, 3] of the same molecule?
A: 0 n (%)

Q: What about the “ALT > 3 × ULN and ≤5 × ULN” value [1, 3] of the same molecule?
A: 0 n (%)

Q: What about the “ALT > 5 × ULN and ≤8 × ULN” value [1, 3] of the same molecule?
A: 0 n (%)

Q: And the “ALT > 8 × ULN” value [1, 3]?
A: 0 n (%)

Q: And the “AST > 3 × ULN and ≤5 × ULN” value [1, 3]?
A: 0 n (%)

Q: And the “AST > 8 × ULN” value [1, 3]?
A: 0 n (%)

Q: What about the “ALT, total number of participants with > 2 × ULN” value (shortened to “ALT, total number of participants”) [1, 4] of the same molecule?
A: 0 n (%)

Q: What about the “AST, total number of participants with > 2 × ULN” value (“AST, total number of participants” for short) [1, 4] of the same molecule?
A: 0 n (%)

Q: What about the “Bilirubin in serum > 2 × ULN” value [1, 4] of the same molecule?
A: 0 n (%)

Q: And the “ALT > 2 × ULN and ≤3 × ULN” value [1, 5]?
A: 1 (3.2) n (%)

Q: And the “ALT > 3 × ULN and ≤5 × ULN” value [1, 5]?
A: 0 n (%)

Q: And the “ALT > 5 × ULN and ≤8 × ULN” value [1, 5]?
A: 0 n (%)

Q: And the “ALT > 8 × ULN” value [1, 5]?
A: 0 n (%)

Q: And the “AST > 3 × ULN and ≤5 × ULN” value [1, 5]?
A: 0 n (%)

Q: What about the “AST > 8 × ULN” value [1, 5] of the same molecule?
A: 0 n (%)

Q: What about the “ALT, total number of participants” value [1, 6] of the same molecule?
A: 1 (3.2) n (%)

Q: And the “AST, total number of participants” value [1, 6]?
A: 0 n (%)

Q: What about the “Bilirubin in serum > 2 × ULN” value [1, 6] of the same molecule?
A: 0 n (%)

Q: What about the “ALT > 2 × ULN and ≤3 × ULN” value [1, 7] of the same molecule?
A: 0 n (%)

Q: And the “ALT > 3 × ULN and ≤5 × ULN” value [1, 7]?
A: 0 n (%)

Q: What about the “ALT > 5 × ULN and ≤8 × ULN” value [1, 7] of the same molecule?
A: 0 n (%)

Q: What about the “ALT > 8 × ULN” value [1, 7] of the same molecule?
A: 0 n (%)

Q: And the “AST > 3 × ULN and ≤5 × ULN” value [1, 7]?
A: 0 n (%)

Q: What about the “AST > 8 × ULN” value [1, 7] of the same molecule?
A: 0 n (%)

Q: What about the “ALT, total number of participants” value [1, 8] of the same molecule?
A: 0 n (%)

Q: And the “AST, total number of participants” value [1, 8]?
A: 0 n (%)

Q: And the “Bilirubin in serum > 2 × ULN” value [1, 8]?
A: 0 n (%)

Q: And the “ALT > 2 × ULN and ≤3 × ULN” value [1, 9]?
A: 0 n (%)

Q: And the “ALT > 3 × ULN and ≤5 × ULN” value [1, 9]?
A: 2 (20.0) n (%)

Q: What about the “ALT > 5 × ULN and ≤8 × ULN” value [1, 9] of the same molecule?
A: 0 n (%)

Q: What about the “ALT > 8 × ULN” value [1, 9] of the same molecule?
A: 1 (10.0) n (%)

Q: And the “AST > 3 × ULN and ≤5 × ULN” value [1, 9]?
A: 0 n (%)

Q: What about the “AST > 8 × ULN” value [1, 9] of the same molecule?
A: 1 (10.0) n (%)

Q: And the “ALT, total number of participants” value [1, 10]?
A: 3 (30.0) n (%)

Q: What about the “AST, total number of participants” value [1, 10] of the same molecule?
A: 1 (10.0) n (%)

Q: What about the “Bilirubin in serum > 2 × ULN” value [1, 10] of the same molecule?
A: 1 (10.0) n (%)

Q: What about the “ALT > 2 × ULN and ≤3 × ULN” value [1, 11] of the same molecule?
A: 1 (3.7) n (%)

Q: What about the “ALT > 3 × ULN and ≤5 × ULN” value [1, 11] of the same molecule?
A: 3 (11.1) n (%)

Q: And the “ALT > 5 × ULN and ≤8 × ULN” value [1, 11]?
A: 1 (3.7) n (%)

Q: And the “ALT > 8 × ULN” value [1, 11]?
A: 1 (3.7) n (%)

Q: And the “AST > 3 × ULN and ≤5 × ULN” value [1, 11]?
A: 2 (7.4) n (%)

Q: And the “AST > 8 × ULN” value [1, 11]?
A: 1 (3.7) n (%)

Q: And the “ALT, total number of participants” value [1, 12]?
A: 6 (22.2) n (%)

Q: What about the “AST, total number of participants” value [1, 12] of the same molecule?
A: 3 (11.1) n (%)

Q: What about the “Bilirubin in serum > 2 × ULN” value [1, 12] of the same molecule?
A: 2 (7.4) n (%)

Q: And the “Dose-dependency of increase in liver transaminases up to liver injury” value ([1]; AKRENDO1)?
A: Risk increased with dose, but extent of ALT increase/liver injury not directly correlated with exposure

Q: What about the “Dose-dependency of isolated increase in serum bilirubin” value ([1]; AKRENDO1) of the same molecule?
A: Directly correlated with exposure

Q: What about the “Timing of increase in liver transaminases up to liver injury” value ([1]; AKRENDO1) of the same molecule?
A: >8 weeks of exposure to BAY1128688

Q: And the “time to restoration of normal ALT levels” value ([1]; after end of treatment)?
A: up to 3 months

Q: What about the “participants with ALT increase > 5 × ULN” value ([1]; all dose groups) of the same molecule?
A: Three

Q: What about the “participants with increased ALT > 3 × ULN” value ([1]; all dose groups, 90 exposed) of the same molecule?
A: eight

Q: And the “hepatotoxicity (elevations in serum ALT)” value ([1]; at around 12 weeks of treatment)?
A: Dose-/exposure-dependent hepatotoxicity was observed

Q: What about the “total concentration in human plasma” value [2] of the same molecule?
A: approximately 10 µM

Q: And the “unbound maximum steady-state concentration in human plasma” value [2]?
A: < 0.1 µM

Q: What about the “activity against related enzyme” value (recombinant human AKR1C2) of the same molecule?
A: no relevant activity
